# Legend:
# [1] = In situ mouse brain perfusion; assay type: in vivo
# Summary of the method: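 Adult male mice, 25 ± 5 g, anaesthetised with i.p. ketamine 120 mg/kg plus xylazine. Right external carotid ligated; right common carotid cannulated with a 100 IU/mL heparin-filled catheter. Perfused with 100 μM test compound at 37 °C and 2.5 mL/min for 60 s, then washed 2 s with 4 °C drug-free buffer. Brain level measured (detection limit 5 pmol/g).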
# [2] = molecular target: native AMPA receptors; experiment: Radioligand binding at native AMPA receptors; conditions: read-out: AMPA IC50; [3H]AMPA, rat synaptosomes
# Summary of the method: (§1)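 Native receptors in rat brain synaptosomes: AMPA labelled with [3H]AMPA, KA with [3H]KA, NMDA with [3H]CGP-39653. Recombinant homomeric rat GluK1-3 labelled with [3H]KA. IC50 and Ki values derived from displacement data.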
# [3] = molecular target: native KA receptors; experiment: Radioligand binding at native KA receptors; conditions: [3H]KA, rat synaptosomes
# Summary of the method: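 Native kainate receptors in rat brain synaptosomes were labelled with [3H]KA, and displacement by the test compound was measured. IC50 and Ki values were derived from the binding data.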
# [4] = molecular target: iGluRs; experiment: Binding affinity at iGluRs; design: species or system rat; conditions: native iGluRs and homomeric GluK1-3
# Summary of the method: as §1
# [5] = molecular target: GluN1/GluN2A (Rattus norvegicus, UniProt Q00959); experiment: Two-electrode voltage-clamp electrophysiology, Xenopus oocytes, GluN1/GluN2A; assay type: biochemical; conditions: 100 μM glycine and 10 μM Glu
# Summary of the method: (§2)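 Rat GluN1 and GluN2A-D cRNAs injected 1:2 into Xenopus oocytes, held at 18 °C in Barth's solution. Recorded at room temperature 2–6 days later in 90 mM NaCl, 1 mM KCl, 10 mM HEPES, 0.5 mM BaCl2, 0.01 mM EDTA (pH 7.4), −40 mV. Currents evoked by 100 μM glycine plus Glu: 10 μM (2A), 3 μM (2B, 2C), 1 μM (2D). Per-oocyte Hill fits, mean ± SEM.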
# [6] = molecular target: GluN1/GluN2B (Rattus norvegicus, UniProt Q00960); experiment: Two-electrode voltage-clamp electrophysiology, Xenopus oocytes, GluN1/GluN2B; assay type: biochemical; conditions: 100 μM glycine and 3 μM Glu
# Summary of the method: as §2
# [7] = molecular target: GluN1/GluN2C (Rattus norvegicus, UniProt Q00961); experiment: Two-electrode voltage-clamp electrophysiology, Xenopus oocytes, GluN1/GluN2C; assay type: biochemical; conditions: 100 μM glycine and 3 μM Glu
# Summary of the method: as §2
# [8] = molecular target: GluN1/GluN2D (Rattus norvegicus, UniProt Q62645); experiment: Two-electrode voltage-clamp electrophysiology, Xenopus oocytes, GluN1/GluN2D; assay type: biochemical; conditions: 100 μM glycine and 1 μM Glu
# Summary of the method: as §2
# [9] = In vivo pharmacokinetics in mice, 10 mg/kg i.p.; design: species or system mouse
# [10] = system: NMDA receptors in murine HCC cells; experiment: Calcium imaging of NMDA-induced Ca2+ transients in murine HCC cells; assay type: cell-based, mouse; conditions: 150 μM NMDA
# [11] = system: Abcb1 (Pgp); experiment: Transporter protein expression by SRM/MRM LC-MS/MS, Abcb1; assay type: cell-based, mouse; conditions: 10 μM, 48 h, HCC cell crude membrane fraction
# [12] = system: Abcg2 (Bcrp); experiment: Transporter protein expression by SRM/MRM LC-MS/MS, Abcg2; assay type: cell-based, mouse; conditions: 10 μM, 48 h, HCC cell crude membrane fraction
# [13] = system: Abcc2 (Mrp2); experiment: Transporter protein expression by SRM/MRM LC-MS/MS, Abcc2; assay type: cell-based, mouse; conditions: 10 μM, HCC cell crude membrane fraction
# [14] = system: Abcc4 (Mrp4); experiment: Transporter protein expression by SRM/MRM LC-MS/MS, Abcc4; assay type: cell-based, mouse; conditions: 10 μM, 48 h, HCC cell crude membrane fraction
# [15] = system: Slc2a1 (Glut1); experiment: Transporter protein expression by SRM/MRM LC-MS/MS, Slc2a1; assay type: cell-based, mouse; conditions: 10 μM, 48 h, HCC cell crude membrane fraction
# [16] = system: Slc7a5 (Lat1); experiment: Transporter protein expression by SRM/MRM LC-MS/MS, Slc7a5; assay type: cell-based, mouse; conditions: 10 μM, 48 h, HCC cell crude membrane fraction
# [17] = system: native NMDA receptors; experiment: Radioligand binding at native NMDA receptors; design: species or system rat; conditions: compared with 1l / 1n
# [18] = system: mouse HCC cells; experiment: Anti-proliferative activity in vitro; assay type: cell-based; conditions: 72 h
# Summary of the method: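 Mouse Nras-driven p53−/− HCC cells in DMEM with 2 mM L-glutamine, 10% heat-inactivated FBS and penicillin/streptomycin. Cells seeded at 2×10^4/well on collagen-coated plates and used one day later. Test compound given at 0.1–200 μM, or at 1, 2.5, 5 and 10 μM with or without a 100 μM second test compound, for 72 h with daily medium change. Viability read by resazurin fluorescence (ex 560/em 590 nm). IC50 by nonlinear regression, mean ± SEM.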
# Chain of GluN1/GluN2B (Q00960 27-1482, other chains not shown): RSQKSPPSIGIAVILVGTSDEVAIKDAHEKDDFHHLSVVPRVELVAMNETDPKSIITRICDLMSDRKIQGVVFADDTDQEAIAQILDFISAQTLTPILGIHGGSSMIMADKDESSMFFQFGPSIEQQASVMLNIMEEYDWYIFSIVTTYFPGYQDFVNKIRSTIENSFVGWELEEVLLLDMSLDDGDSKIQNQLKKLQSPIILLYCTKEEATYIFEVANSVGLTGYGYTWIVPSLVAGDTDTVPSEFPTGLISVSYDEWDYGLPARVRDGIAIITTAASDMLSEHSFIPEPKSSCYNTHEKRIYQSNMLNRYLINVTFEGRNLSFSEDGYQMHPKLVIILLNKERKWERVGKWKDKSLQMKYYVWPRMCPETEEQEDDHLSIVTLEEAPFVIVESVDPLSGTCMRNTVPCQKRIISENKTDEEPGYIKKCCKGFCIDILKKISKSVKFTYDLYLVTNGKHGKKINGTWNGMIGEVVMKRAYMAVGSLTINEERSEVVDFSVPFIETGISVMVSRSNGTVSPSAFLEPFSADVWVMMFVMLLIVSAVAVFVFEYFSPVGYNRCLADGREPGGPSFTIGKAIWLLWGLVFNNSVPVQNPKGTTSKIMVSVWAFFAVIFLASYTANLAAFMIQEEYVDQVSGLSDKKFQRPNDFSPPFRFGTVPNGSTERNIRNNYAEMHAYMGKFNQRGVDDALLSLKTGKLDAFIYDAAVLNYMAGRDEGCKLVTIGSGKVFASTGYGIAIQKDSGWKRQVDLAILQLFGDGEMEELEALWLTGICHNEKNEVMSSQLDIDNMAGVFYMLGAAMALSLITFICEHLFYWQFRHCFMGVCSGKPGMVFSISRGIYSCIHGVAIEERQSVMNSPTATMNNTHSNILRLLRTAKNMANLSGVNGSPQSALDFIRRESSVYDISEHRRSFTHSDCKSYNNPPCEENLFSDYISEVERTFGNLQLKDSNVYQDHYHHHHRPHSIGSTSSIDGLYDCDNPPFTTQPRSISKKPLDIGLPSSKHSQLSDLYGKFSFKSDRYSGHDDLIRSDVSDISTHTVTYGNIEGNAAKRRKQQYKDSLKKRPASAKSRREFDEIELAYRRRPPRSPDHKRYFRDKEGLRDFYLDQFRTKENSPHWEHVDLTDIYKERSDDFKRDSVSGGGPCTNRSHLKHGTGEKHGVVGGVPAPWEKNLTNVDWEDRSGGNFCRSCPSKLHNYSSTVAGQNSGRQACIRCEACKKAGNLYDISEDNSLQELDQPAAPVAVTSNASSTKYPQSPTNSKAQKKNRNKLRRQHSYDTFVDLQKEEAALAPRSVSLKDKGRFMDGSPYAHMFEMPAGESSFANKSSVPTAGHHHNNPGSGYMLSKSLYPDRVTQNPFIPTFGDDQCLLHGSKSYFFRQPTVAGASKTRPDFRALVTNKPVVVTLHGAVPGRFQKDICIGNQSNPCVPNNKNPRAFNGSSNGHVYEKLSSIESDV
# Chain of GluN1/GluN2A (Q00959 23-1464, other chains not shown): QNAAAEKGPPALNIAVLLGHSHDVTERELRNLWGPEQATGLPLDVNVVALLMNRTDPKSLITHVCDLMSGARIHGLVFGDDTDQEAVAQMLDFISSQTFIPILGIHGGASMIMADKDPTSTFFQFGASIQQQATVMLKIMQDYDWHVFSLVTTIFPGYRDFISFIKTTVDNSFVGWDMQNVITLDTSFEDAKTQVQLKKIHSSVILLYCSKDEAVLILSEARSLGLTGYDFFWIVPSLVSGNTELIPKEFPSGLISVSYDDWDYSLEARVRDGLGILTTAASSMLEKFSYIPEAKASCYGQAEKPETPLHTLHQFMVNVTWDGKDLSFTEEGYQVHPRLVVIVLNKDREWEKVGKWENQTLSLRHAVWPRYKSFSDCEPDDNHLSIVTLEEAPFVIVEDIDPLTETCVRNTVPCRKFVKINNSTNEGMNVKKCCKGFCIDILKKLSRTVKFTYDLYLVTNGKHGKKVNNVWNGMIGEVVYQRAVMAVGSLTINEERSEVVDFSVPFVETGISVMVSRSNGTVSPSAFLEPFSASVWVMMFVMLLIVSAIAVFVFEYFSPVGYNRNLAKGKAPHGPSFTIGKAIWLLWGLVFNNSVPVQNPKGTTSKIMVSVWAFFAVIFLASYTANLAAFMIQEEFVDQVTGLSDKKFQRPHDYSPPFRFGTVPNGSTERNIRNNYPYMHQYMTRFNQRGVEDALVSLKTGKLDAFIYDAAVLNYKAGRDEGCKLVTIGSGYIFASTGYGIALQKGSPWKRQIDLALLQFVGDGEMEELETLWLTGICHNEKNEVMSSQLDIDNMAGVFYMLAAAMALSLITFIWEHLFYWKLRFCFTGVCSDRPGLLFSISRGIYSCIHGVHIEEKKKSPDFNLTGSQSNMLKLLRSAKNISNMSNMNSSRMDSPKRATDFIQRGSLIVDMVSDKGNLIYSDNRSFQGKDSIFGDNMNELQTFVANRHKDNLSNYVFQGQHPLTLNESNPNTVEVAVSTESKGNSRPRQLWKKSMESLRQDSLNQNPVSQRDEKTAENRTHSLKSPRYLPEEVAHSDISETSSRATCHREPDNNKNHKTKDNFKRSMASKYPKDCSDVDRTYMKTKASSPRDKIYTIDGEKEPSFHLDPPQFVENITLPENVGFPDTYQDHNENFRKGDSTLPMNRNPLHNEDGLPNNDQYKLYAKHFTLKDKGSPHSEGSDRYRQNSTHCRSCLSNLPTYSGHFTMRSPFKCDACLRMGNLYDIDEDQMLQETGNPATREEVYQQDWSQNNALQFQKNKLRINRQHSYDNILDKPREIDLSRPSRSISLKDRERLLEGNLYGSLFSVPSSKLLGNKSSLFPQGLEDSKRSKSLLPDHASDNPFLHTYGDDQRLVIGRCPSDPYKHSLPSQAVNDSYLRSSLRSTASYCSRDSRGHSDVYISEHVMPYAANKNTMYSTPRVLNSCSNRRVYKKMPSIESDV
# Chain of GluN1/GluN2D (Q62645 28-1323, other chains not shown): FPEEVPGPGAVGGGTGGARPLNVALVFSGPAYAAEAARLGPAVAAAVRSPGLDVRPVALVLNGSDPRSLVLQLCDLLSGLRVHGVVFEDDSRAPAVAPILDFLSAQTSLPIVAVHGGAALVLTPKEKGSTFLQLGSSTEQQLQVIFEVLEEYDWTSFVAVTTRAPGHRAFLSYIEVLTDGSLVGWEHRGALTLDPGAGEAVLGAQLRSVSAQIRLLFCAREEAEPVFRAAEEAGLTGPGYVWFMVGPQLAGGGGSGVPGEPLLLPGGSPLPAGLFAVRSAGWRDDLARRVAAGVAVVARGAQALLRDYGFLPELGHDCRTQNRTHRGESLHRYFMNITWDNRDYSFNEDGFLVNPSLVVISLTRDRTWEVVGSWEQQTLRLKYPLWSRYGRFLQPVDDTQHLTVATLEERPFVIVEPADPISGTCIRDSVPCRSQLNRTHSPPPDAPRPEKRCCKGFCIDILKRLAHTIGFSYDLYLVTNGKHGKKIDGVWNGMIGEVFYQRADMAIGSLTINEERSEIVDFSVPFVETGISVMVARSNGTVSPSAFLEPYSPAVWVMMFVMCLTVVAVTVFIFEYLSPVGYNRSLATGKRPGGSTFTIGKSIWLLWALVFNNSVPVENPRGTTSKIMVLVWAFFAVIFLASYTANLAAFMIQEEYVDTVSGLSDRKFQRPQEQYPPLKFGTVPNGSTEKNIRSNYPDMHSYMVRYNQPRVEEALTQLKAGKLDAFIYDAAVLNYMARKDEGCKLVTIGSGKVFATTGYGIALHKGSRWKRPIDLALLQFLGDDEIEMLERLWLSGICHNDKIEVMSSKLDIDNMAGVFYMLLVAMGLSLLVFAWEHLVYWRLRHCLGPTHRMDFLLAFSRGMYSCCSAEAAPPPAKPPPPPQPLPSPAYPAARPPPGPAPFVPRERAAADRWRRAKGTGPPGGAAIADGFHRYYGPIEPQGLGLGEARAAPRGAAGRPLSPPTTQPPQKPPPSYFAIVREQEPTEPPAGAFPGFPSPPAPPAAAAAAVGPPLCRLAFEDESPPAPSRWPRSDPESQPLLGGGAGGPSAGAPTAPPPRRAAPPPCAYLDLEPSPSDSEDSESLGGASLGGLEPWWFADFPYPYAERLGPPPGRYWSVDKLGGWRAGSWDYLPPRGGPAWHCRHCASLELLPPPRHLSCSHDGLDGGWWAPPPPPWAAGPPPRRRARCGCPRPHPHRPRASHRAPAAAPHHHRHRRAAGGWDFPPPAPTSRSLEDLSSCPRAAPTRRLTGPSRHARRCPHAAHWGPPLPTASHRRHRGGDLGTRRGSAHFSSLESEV
smiles,measurement,setting,value
"O=C(O)c1cccc([C@H]2CCN[C@@H]2C(=O)O)c1 [1a, (2S,3R)-3-(3-Carboxyphenyl)pyrrolidine-2-Carboxylic Acid]",BBB penetration,[1]; mouse in situ brain perfusion,does not penetrate the BBB
"Cl.O=C(O)[C@H]1NCC[C@@H]1c1cccc(Cl)c1 [1d, (2S,3R)-2-Carboxy-3-(3-chlorophenyl)pyrrolidin-1-ium chloride]",IC50,[2],> 100 µM
same,KA IC50,[3],>100 µM
"Cl.O=C(O)[C@H]1NCC[C@@H]1c1cccc(C(F)(F)F)c1 [1e, (2S,3R)-2-Carboxy-3-(3-(trifluoromethyl)phenyl)pyrrolidin-1-ium chloride]",IC50,[2],> 100 µM
same,KA IC50,[3],>100 µM
"Cl.Cl.Nc1cccc([C@H]2CCN[C@@H]2C(=O)O)c1 [1f, (2S,3R)-3-(3-Aminophenyl)pyrrolidine-2-carboxylic acid dihydrochloride]",IC50,[2],> 100 µM
same,KA IC50,[3],>100 µM
"Cl.N#Cc1cccc([C@H]2CCN[C@@H]2C(=O)O)c1 [1g, (2S,3R)-3-(3-Cyanophenyl)pyrrolidine-2-carboxylic acid hydrochloride]",IC50,[2],> 100 µM
same,KA IC50,[3],>100 µM
"Cl.NC(=O)c1cccc([C@H]2CCN[C@@H]2C(=O)O)c1 [1h, (2S,3R)-3-(3-Carbamoylphenyl)-2-carboxypyrrolidin-1-ium chloride]",IC50,[2],> 100 µM
same,KA IC50,[3],>100 µM
same,IC50 or Ki at the iGluRs,[4],> 100 µM
"Cl.O=C(O)[C@H]1NCC[C@@H]1c1cccc(B(O)O)c1 [1i, (2S,3R)-3-(3-Boronophenyl)pyrrolidine-2-carboxylic acid hydrochloride]",IC50,[2],> 100 µM
same,KA IC50,[3],>100 µM
same,IC50 or Ki at the iGluRs,[4],> 100 µM
"O=C(O)[C@H]1NCC[C@@H]1c1ccc(O)c(O)c1 [1j, (2S,3R)-3-(3,4-Dihydroxyphenyl)pyrrolidine-2-carboxylic acid]",IC50,[2],> 100 µM
same,KA IC50,[3],>100 µM
"O=C(O)c1cc([C@H]2CCN[C@@H]2C(=O)O)ccc1F [1k, (2S,3R)-2-Carboxy-3-(3-carboxy-4-fluorophenyl)pyrrolidin-1-ium chloride]",IC50,[2],> 100 µM
"Cl.O=C(O)c1cc([C@H]2CCN[C@@H]2C(=O)O)ccc1Cl [1l, (2S,3R)-3-(3-Carboxy-4-chlorophenyl)pyrrolidine-2-carboxylic acid hydrochloride]",IC50,[2],> 100 µM
same,KA IC50,[3],>100 µM
same,nH (Hillslope),[5],1.3
same,nH (Hillslope),[6],1.3
same,nH (Hillslope),[7],1.0
same,nH (Hillslope),[8],1.3
same,changes in the behavior of the mice after injection,[9]; 10 mg/kg i.p.,no observable changes in the behavior
same,brain concentration,[9]; 30 min after 10 mg/kg i.p.,0.3 nmol/g
same,brain concentration,[9]; 60 min after 10 mg/kg i.p.,0.1 nmol/g
same,brain concentration following perfusion,"[1]; perfusion with 100 μM of the compound, detection limit of analytical method",< 5 pmol/g
same,inhibition of NMDA-induced intracellular Ca2+ transients,[10]; compound at 25 and 41 μM,inhibit NMDA activation significantly
same,Abcb1 (Pgp) protein expression level,[11],0.39± 0.06 fmol/μg of total protein
same,Abcg2 (Bcrp) protein expression level,[12],1.24± 0.13 fmol/μg of total protein
same,Abcc2 protein expression,[13],below the lower limit of quantification
same,Abcc4 (Mrp4) protein expression level,[14],0.27 ± 0.04 fmol/μg of total protein
same,Slc2a1 (Glut1) protein expression level,[15],13.2± 0.53 fmol/μg of total protein
same,Slc7a5 (Lat1) protein expression level,[16],5.72± 1.61 fmol/μg of total protein
"Cc1ccc([C@H]2CCN[C@@H]2C(=O)O)cc1C(=O)O.Cl [1m, (2S,3R)-3-(3-Carboxy-4-methylphenyl)pyrrolidine-2-carboxylic acid hydrochloride]",IC50,[2],> 100 µM
same,KA IC50,[3],>100 µM
same,drop in binding affinity for native NMDA receptors,[17],30 fold
"Cl.O=C(O)c1cc([C@H]2CCN[C@@H]2C(=O)O)ccc1Br [1n, (2S,3R)-3-(3-Carboxy-4-bromophenyl)pyrrolidine-2-carboxylic acid hydrochloride]",IC50,[2],> 100 µM
same,KA IC50,[3],>100 µM
"N[C@H](CCCP(=O)(O)O)C(=O)O [D-AP5, reference compound]",inhibition of NMDA-induced intracellular Ca2+ transients,[10]; compound at 20 μM,inhibit NMDA activation significantly
CNC(=O)c1cc(Oc2ccc(NC(=O)Nc3ccc(Cl)c(C(F)(F)F)c3)cc2)ccn1 [sorafenib],IC50,[18]; read-out: IC50 on HCC cell viability,7.4 ± 1.7 µM
same,viability at 1 µM,[18]; read-out: cell viability,88 ± 3%
same,viability at 2.5 µM,[18]; read-out: cell viability,82 ± 3%
same,viability at 5 µM,[18]; read-out: cell viability,72 ± 1%
same,viability at 10 µM,[18]; read-out: cell viability,31 ± 2%
